From ChEMBL document CHEMBL1124867, “Synthesis and antiviral activity of monofluoro and difluoro analogues of pyrimidine deoxyribonucleosides against human immunodeficiency virus (HIV-1)” (J Med Chem, 1990)

What was measured:
C8166 [1] = assay: Concentration of compound that inhibits incorporation of radiolabeled amino acids by 50 %; type: functional; settings: Homo sapiens, read-out: CD50 (the source's name)
In short: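 C8166 cells (2 × 10⁵) exposed to compound at various concentrations for 3 days, washed, then given ¹⁴C protein hydrolysate for a further 24 h. Cells harvested and washed, ¹⁴C incorporation counted by scintillation, radioactivity plotted against concentration; CD50 = concentration inhibiting label incorporation by 50%.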

C8166 [2] = assay: Antiviral activity against HIV-1 (RF strain) in C8166 cells; type: functional, cell-based; settings: Homo sapiens
In short: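 HIV-1 RF strain in C8166 cells, 3-day incubation with compound at various concentrations (highest tested 100 μM). Virus in culture medium quantified by p24 antigen-capture ELISA (primary antiserum against p24, horseradish peroxidase detection), colour read spectrophotometrically and plotted against concentration; IC50 = concentration reducing virus levels by 50%.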

SMILES	CC50 (C8166 [1])	IC50 (C8166 [2])
Cc1cn([C@@H]2O[C@H](CO)C=C2F)c(=O)[nH]c1=O	> 1000 µM	100 µM
Nc1ccn([C@@H]2O[C@H](CO)C[C@@H]2F)c(=O)n1	500 µM	0.7 µM
Nc1ccn([C@@H]2O[C@H](CO)C=C2F)c(=O)n1	30 µM	10 µM
O=c1ccn(C2OC(CO)C=C2F)c(=O)[nH]1 (configuration not stated)		> 100 µM
Nc1ccn(C2OC(CO)CC2F)c(=O)n1 (configuration not stated)		> 100 µM
O=c1ccn(C2OC(CO)C(F)C2F)c(=O)[nH]1 (configuration not stated)		> 100 µM
Nc1nc(=O)n(C2OC(CO)CC2F)cc1F (configuration not stated)		> 100 µM
O=c1ccn(C2OC(CO)CC2F)c(=O)[nH]1 (configuration not stated)		> 100 µM
Nc1ccn(C2OC(CO)C(F)C2F)c(=O)n1 (configuration not stated)	> 100 µM	10 µM
Nc1ccn([C@H]2CC[C@@H](CO)O2)c(=O)n1 [ZALCITABINE]	1000 µM	0.125 µM
Cc1cn([C@H]2C[C@H](N=[N+]=[N-])[C@@H](CO)O2)c(=O)[nH]c1=O [ZIDOVUDINE]	> 1000 µM	0.0085 µM
